The source of these data is ChEMBL document CHEMBL4177743, “α-Methylation enhances the potency of isoprenoid triazole bisphosphonates as geranylgeranyl diphosphate synthase inhibitors” (Bioorg Med Chem, 2018).

pIC50: −log10 of the molar value. The source made the active and inactive calls. The rule behind the calls is not given here.

For assay [1], the target named is T1, Geranylgeranyl pyrophosphate synthase (Homo sapiens) (UniProt O95749).
T1 sequence (whole entry): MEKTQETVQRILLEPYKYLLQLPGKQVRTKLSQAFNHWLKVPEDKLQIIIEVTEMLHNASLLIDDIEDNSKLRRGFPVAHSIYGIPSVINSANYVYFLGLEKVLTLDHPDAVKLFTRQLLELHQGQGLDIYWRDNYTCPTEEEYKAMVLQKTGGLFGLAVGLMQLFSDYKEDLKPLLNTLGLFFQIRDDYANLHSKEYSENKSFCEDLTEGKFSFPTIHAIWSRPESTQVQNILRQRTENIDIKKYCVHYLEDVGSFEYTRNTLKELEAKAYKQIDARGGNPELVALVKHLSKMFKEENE
As to the kind of experiment: Inhibition of GGDPS in human […] cells assessed as increase in Rap1a level at 1 to 10 uM by Western blot analysis. The format is cell-based. An outline of the steps: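 RPMI-8226 cells were treated for 48 h with varying compound concentrations or lovastatin (10 μM). RIPA lysates containing protease and phosphatase inhibitors were protein-equalized by BCA, then run on SDS-PAGE and transferred to PVDF. Blots were probed with an antibody detecting only unmodified (non-geranylgeranylated) Rap1a, with β-tubulin as loading control, and developed by HRP secondary and ECL.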

Assay [2] has as its target T2, Farnesyl pyrophosphate synthase (Homo sapiens, UniProt P14324).
T2 sequence (P14324 whole entry): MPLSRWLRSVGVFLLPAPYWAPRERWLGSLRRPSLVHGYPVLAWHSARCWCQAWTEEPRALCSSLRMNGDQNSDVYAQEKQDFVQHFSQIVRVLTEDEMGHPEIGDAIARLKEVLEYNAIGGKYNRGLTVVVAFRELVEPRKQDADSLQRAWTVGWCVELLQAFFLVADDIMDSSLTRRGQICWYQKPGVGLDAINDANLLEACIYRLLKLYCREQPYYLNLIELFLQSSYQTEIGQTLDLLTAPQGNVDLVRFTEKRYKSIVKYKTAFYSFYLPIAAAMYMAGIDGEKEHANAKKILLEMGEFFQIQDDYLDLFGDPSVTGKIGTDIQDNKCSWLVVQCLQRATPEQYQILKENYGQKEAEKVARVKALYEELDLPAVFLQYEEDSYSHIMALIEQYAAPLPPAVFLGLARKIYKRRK
The assay is described as follows: Inhibition of recombinant FDPS (unknown origin) using GPP as substrate pretreated for 10 mins followed by substrate addition measured after 30 mins in presence of [14C]-IPP by liquid scintillation counting method. The essentials:
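Recombinant FDPS was a gift from an academic laboratory. Each compound was tested in duplicate at multiple concentrations across three independent experiments to obtain IC50, with zoledronic acid as positive control in every run.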

The target of assay [3] is T1, Geranylgeranyl pyrophosphate synthase (Homo sapiens). The assay is described as follows: Inhibition of GGDPS in human […] cells assessed as decrease in Rab GTPase geranylgeranylation by measuring accumulation of intracellular lambda light chain after 48 hrs by ELISA. The format is cell-based. The essentials:
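RPMI-8226 myeloma cells were exposed for 48 h to a range of test concentrations, with lovastatin (10 μM) as positive control. Whole-cell lysates were made in RIPA buffer with protease and phosphatase inhibitors. Intracellular lambda light chain was quantified by human lambda ELISA and normalized to BCA total protein. Data are % of control, mean + SD, n=3; unpaired two-tailed t-test, p < 0.05.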
(An ELISA detects its analyte on a solid surface through an enzyme-linked reagent.)

For assay [4], the target named is T3, Geranylgeranyl pyrophosphate synthase (Homo sapiens, UniProt O95749).
T3 sequence (O95749 whole entry): T1 sequence (whole entry)
The assay is described as follows: Inhibition of recombinant GGDPS (unknown origin) using FPP as substrate pretreated for 10 mins followed by substrate addition measured after 30 mins in presence of [14C]-IPP by liquid scintillation counting method. The essentials:
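Commercial recombinant GGDPS was used, following a previously described protocol. Each compound was run in duplicate at several concentrations across three independent experiments, and IC50 was reported with digeranyl bisphosphate as the positive control in every run.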

For assay [5], the species on record is Homo sapiens. The assay is described as follows: Selectivity ratio of IC50 for recombinant FDPS (unknown origin) to IC50 for recombinant GGDPS (unknown origin). An outline of the steps: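 Ratio of FDPS IC50 to GGDPS IC50. Both enzymes were recombinant: FDPS from an academic source, GGDPS commercial. Each IC50 came from duplicate wells at multiple concentrations in three independent experiments. Positive controls were zoledronic acid for FDPS and digeranyl bisphosphate for GGDPS.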

The target in assay [6] is T1, Geranylgeranyl pyrophosphate synthase (Homo sapiens). The settings on record: 50 to 1000 nM.
For assay [7] the target is unchanged. Conditions: 50 to 1000 nM. This is another data set of the same source.

On to `CC(C)=CCC/C(C)=C/Cn1cc(CC(C)(P(=O)(O)O)P(=O)(O)O)nn1`, for which the MEC in assay [1] and in assay [3] was 5 µM throughout. In addition, the results for the pIC50 in assay [2] and in assay [4] were 4.15 and 4.69, respectively. Also, in assay [5], the Ratio IC50 was 3.5.
For `CC(C)=CCC/C(C)=C/CCn1cc(CC(C)(P(=O)(O)O)P(=O)(O)O)nn1` [listing 1 of 2 here], the MEC in assay [1] and in assay [3] was 0.02 µM throughout. Moreover, the Ratio IC50 in assay [5] was found to be 345.
As for `CC(C)=CCC/C(C)=C\CCn1cc(CC(C)(P(=O)(O)O)P(=O)(O)O)nn1`, the MEC in assay [1] and in assay [3] was 0.025 µM in each case. The pIC50 in assay [2] was 4.22. For the same molecule, the Ratio IC50 in assay [5] was determined as 693.
Turning to `CCC(Cc1cn(CC=C(C)CCC=C(C)C)nn1)(P(=O)(O)O)P(=O)(O)O`, the MEC in assay [1] and in assay [3] was 2.5 µM each time. Further, the pIC50 was 4.03 in assay [2] and 5.23 in assay [4]. For the same molecule, the Ratio IC50 in assay [5] was found to be 16.
Consider `CC(C)=CCC/C(C)=C/CCn1cc(CC(C)(P(=O)(O)O)P(=O)(O)O)nn1` (mixture of isomers) [listing 1 of 2 here], for which the MEC in assay [1] and in assay [3] was 0.03 µM throughout. The Ratio IC50 in assay [5] turned out to be 241.
Regarding `CC(C)=CCC/C(C)=C\Cn1cc(CC(C)(P(=O)(O)O)P(=O)(O)O)nn1`, the MEC in assay [1] and in assay [3] was 0.1 µM in each case. In addition, the pIC50 in assay [2] is less than 4.00; in assay [4], 6.04. Also, the Ratio IC50 in assay [5] was greater than 108.
As for `CC(C)=CCCC(C)=CCn1cc(CC(P(=O)(O)O)P(=O)(O)O)nn1` (mixture of isomers), the inhibition entry in assay [6] and in assay [7] was “Active” in each case.
Take `CC(C)=CCCC(C)=CCn1cc(CC(C)(P(=O)(O)O)P(=O)(O)O)nn1` (mixture of isomers): the MEC in assay [1] and in assay [3] was 0.1 µM in each case. Further, the pIC50 in assay [2] was 4.21; in assay [4] it was 5.90. Besides, the Ratio IC50 in assay [5] is 49.
Turning to `CC(C)=CCC/C(C)=C/CCn1cc(CC(C)(P(=O)(O)O)P(=O)(O)O)nn1` (mixture of isomers) [listing 2 of 2 here], the pIC50 is 4.62 in assay [2] and 7.00 in assay [4].
Regarding `CC(C)=CCC/C(C)=C/CCn1cc(CC(C)(P(=O)(O)O)P(=O)(O)O)nn1` [listing 2 of 2 here], the pIC50 in assay [2] is 4.37.

The pIC50 is the negative decadic logarithm of the IC50, by convention in mol/L.
